This note sets out measurements from PubChem BioAssay.

A short description of test [1]: reducers of endogenous Her2 protein level, primary screen, SKBR3 breast tumor cells, AlphaScreen, ATP viability (AID 461;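 active means Her2 level under about 52% in both replicate screens, with viability over 70% of control, limit read from the data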;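 on Her2 level: lower value means less Her2 protein in the cells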;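 on viability: percent of carrier control wells set as 100% viability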). To be noted: 18-24 h, measured here: SKBR3 viability, ATP luminescence, at 10 µM. In general terms: Alpha assays give light when donor and acceptor beads are brought close together.
In test [2] the target is Receptor tyrosine-protein kinase erbB-2 (Homo sapiens) (UniProt P04626). The description is as above. The settings on record: 18-24 h, at 10 µM, stronger effect = lower value.
A short description of test [3]: SK-BR-3 cell growth inhibitors, pilot screen, 24 h, human (AID 572;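 active means viability at or below 10% of carrier control in both of two separate runs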;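 further: compound exposure lasted between 18 and 24 h rather than exactly 24 h; 100% = carrier-treated control wells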). To be noted: SK-BR-3 viability, CellTiter-Glo luminescence, at 10 µM, stronger effect = lower value.
A short description of test [4]: HUVEC growth inhibition – cell-based, human, primary screen (AID 575;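 active means viability at or below 30% in both replicate assays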;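 further: 100% = median of untreated cell wells with 0.1% DMSO on each plate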). The settings on record: HUVEC proliferation, CellTiter-Glo luminescence, 72 h; at 10 µM; stronger effect = lower value. In outline: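 Assay system: primary human umbilical vein endothelial cells / Buffer or medium: endothelial basal medium with 2% FBS plus growth supplements / Compound dosing: one dose, 10 µM final, 0.1% DMSO / Timing: 72 h treatment at 37 °C / Signal: CTG luminescence / Benchmarks: 32 DMSO-only cell-control wells (high), 32 MePR drug-control wells (low) per plate / Plate: collagen-coated 384-well format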

Test [5] can be described thus: growth inhibitors of H69AR lung tumor, primary screen, human, duplicate replicates (AID 580;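 active means viability at or under a set limit in both replicates, limit being median viability minus 3 SD, cut at about 48% in these data, passing the limit was not always enough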;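 further: 100% = mean luminescence of untreated wells and 0% = no signal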). To be noted: H69AR lung tumor cells viability, ATP luminescence, 72 h; at 10 µM; stronger effect = lower value.
Test [6] is described as follows: reversal of MRP1-mediated doxorubicin resistance, pilot screen, H69AR cells, doxorubicin co-treatment (AID 601). To be noted: CellTiter-Glo, 72 h, at 10 µM; for differential viability (reversal): stronger effect = higher value. (In ATP-based viability assays light output follows the ATP content of the culture.)
Test [7] can be described thus: 384-well plate pilot, post-Golgi transport modulator project, inhibition of yeast transport mutant growth (AID 636; in the data active means inhibition above about 31%). To be noted: absorbance 615 nm, about 18 h, stronger effect = higher value.
Test [8] can be described thus: growth suppression of yeast trafficking mutant, preliminary HTS, modulators of trafficking downstream of Golgi apparatus project, 1536-format plate, OD 615 nm (AID 637; in the data active means inhibition above about 30%). The settings on record: yeast transport mutant growth, absorbance 615 nm, 18 h; stronger effect = higher value.
The mark [9] stands for this setting: H69AR cells + 2 uM doxorubicin, measured here: viability with 2 uM doxorubicin, stronger effect = lower value.
[10] abbreviates: H69AR cells, compound alone cytotoxicity.

The source made the active and inactive calls.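 How the source made its calls, unless noted: active means viability loss from added drug above about 55%, and viability with drug at most 40%, in both replicates (limit read from the data, passing the limit was not always enough); inconclusive means both conditions met in only one replicate; inactive means neither replicate meets both conditions.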

Sequence of Receptor tyrosine-protein kinase erbB-2 (Homo sapiens) (P04626 whole entry, looked up): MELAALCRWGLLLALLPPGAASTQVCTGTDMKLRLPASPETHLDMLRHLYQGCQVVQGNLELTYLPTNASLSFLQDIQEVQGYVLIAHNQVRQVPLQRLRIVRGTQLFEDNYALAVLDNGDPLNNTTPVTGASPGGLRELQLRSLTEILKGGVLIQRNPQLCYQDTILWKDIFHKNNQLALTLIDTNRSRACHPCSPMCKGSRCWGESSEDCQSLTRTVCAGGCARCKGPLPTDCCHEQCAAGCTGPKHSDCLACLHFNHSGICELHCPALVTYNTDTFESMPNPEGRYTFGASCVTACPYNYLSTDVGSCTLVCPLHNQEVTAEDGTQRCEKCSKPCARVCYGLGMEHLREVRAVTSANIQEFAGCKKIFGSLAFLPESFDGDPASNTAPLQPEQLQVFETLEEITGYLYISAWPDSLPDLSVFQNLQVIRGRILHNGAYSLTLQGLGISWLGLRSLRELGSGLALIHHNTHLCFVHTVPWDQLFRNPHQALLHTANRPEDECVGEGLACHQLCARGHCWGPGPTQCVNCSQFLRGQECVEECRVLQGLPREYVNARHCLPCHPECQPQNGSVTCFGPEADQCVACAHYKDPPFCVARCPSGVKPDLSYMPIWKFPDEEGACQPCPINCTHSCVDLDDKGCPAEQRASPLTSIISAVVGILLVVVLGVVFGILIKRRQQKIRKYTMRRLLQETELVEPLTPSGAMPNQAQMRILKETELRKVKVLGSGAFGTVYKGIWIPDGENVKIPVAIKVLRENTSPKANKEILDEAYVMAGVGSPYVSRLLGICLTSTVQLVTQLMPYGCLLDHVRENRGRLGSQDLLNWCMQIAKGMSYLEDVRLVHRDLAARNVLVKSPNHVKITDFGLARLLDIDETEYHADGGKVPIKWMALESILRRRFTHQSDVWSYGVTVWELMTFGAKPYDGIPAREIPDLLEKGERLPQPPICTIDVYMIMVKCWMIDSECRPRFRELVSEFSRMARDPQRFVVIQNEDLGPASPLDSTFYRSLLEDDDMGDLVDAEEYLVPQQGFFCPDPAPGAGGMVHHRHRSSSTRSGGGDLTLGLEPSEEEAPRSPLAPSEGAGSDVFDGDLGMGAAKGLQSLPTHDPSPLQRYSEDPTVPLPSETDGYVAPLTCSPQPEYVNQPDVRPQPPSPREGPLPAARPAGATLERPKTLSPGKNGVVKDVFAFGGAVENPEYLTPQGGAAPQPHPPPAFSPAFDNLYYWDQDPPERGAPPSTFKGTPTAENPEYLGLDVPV

Take `Cc1ccc(-n2nnnc2SCC(=O)N2CCN(C(=O)c3ccco3)CC2)c(C)c1`: the viability was 119% in test [1]; 119% (inactive) in test [3]; 86% (inactive) in test [4]; 95.5% (inactive) in test [5]; 94.8% in test [6] (setting [9]); 95.5% in test [6] (setting [10]). The Her2 level in test [2] was 84.5% (inactive). The differential viability (reversal) in test [6] (H69AR cells + 2 uM doxorubicin) was 0.745% (inactive). Also, the inhibition in test [7] is -7.76% (inactive); in test [8], -2.18% (inactive).

Turning to `CC1=C(C(=O)NC2CCC(C)CC2)C2(CCC(C)CC2)OC1=O` (stereo not given), the viability in test [1] was 112%; in test [3], 112% (inactive); in test [4], 96.2% (inactive); in test [5] it was 90.4% (inactive); in test [6] (setting [9]), 94.1%; in test [6] (setting [10]) it was 90.4%. For the same molecule, the Her2 level in test [2] is 84% (inactive). For the same molecule, in test [6] (H69AR cells + 2 uM doxorubicin), the differential viability (reversal) is -3.75% (inactive). For the same molecule, the inhibition was -2.27% (inactive) in test [7] and -5.25% (inactive) in test [8].

`O=C(Nc1ccccc1)N(O)c1ccc(Cl)cc1`: the viability in test [1] is 93%; in test [3], 93% (inactive); in test [4], 88.5% (inactive); in test [5], 89.7% (inactive); in test [6] (setting [9]) it was 77.9%; in test [6] (setting [10]) it was 89.7%. Further, the Her2 level in test [2] was 79% (inactive). In addition, in test [6] (H69AR cells + 2 uM doxorubicin), the differential viability (reversal) is 11.8% (inactive). Further, the inhibition in test [7] is -2.11% (inactive); in test [8], -4.5% (inactive).

On to `O=C1C2CC=CCC2C(=O)N1c1ccc(Cc2ccncc2)cc1` (stereo not given), for which the viability was 88% in test [1]; 88% (inactive) in test [3]; 83.8% (inactive) in test [4]; 100% (inactive) in test [5]; 97.8% in test [6] (setting [9]); 100% in test [6] (setting [10]). Besides, the Her2 level in test [2] is 96.5% (inactive). The differential viability (reversal) in test [6] (H69AR cells + 2 uM doxorubicin) is 2.21% (inactive). For the same molecule, the inhibition was 0.78% (inactive) in test [7] and -5.74% (inactive) in test [8].

As to `O=C(NC1CC1)C1CCN(c2ccc(S(=O)(=O)N3CCOCC3)cc2)CC1`, the viability in test [1] was 92.5%; in test [3], 92.5% (inactive); in test [4], 83% (inactive); in test [5], 94.7% (inactive); in test [6] (setting [9]), 77.7%; in test [6] (setting [10]), 94.7%. Also, the Her2 level in test [2] was 138% (inactive). The differential viability (reversal) in test [6] (H69AR cells + 2 uM doxorubicin) was 17.1% (inactive). Besides, the inhibition in test [7] is -0.13% (inactive); in test [8] it was -10% (inactive).

`O=C(NC1CCCCC1)c1ccc(S(=O)(=O)N2CCCCC2)cc1`: the viability in test [1] is 80.5%; in test [3], 80.5% (inactive); in test [4] it was 86% (inactive); in test [5], 74.9% (inactive); in test [6] (setting [9]), 105%; in test [6] (setting [10]) it was 74.9%. The Her2 level in test [2] is 108% (inactive). The differential viability (reversal) in test [6] (H69AR cells + 2 uM doxorubicin) was -29.9% (inactive). Further, the figures for the inhibition in test [7] and in test [8] were 4.29% (inactive) and -11.4% (inactive), respectively.

Turning to `CCOc1ccccc1C(=O)N1CCN(c2cccc(Cl)c2)CC1`, the viability in test [1] was 118%; in test [3] it was 118% (inactive); in test [4], 23.3% (active); in test [5], 28.2% (active); in test [6] (setting [9]), 63.8%; in test [6] (setting [10]) it was 28.2%. For the same molecule, in test [2], the Her2 level was 80% (inactive). Moreover, in test [6] (H69AR cells + 2 uM doxorubicin), the differential viability (reversal) was -35.7% (inactive). The inhibition in test [7] is -4.53% (inactive); in test [8], 1.15% (inactive).

For `COc1ccccc1C(=O)N1CCN=C1SCc1cccnc1`, the viability was 102% in test [1]; 102% (inactive) in test [3]; 97.5% (inactive) in test [4]; 96.8% (inactive) in test [5]; 85.3% in test [6] (setting [9]); 96.8% in test [6] (setting [10]). Further, in test [2], the Her2 level is 103% (inactive). Further, the differential viability (reversal) in test [6] (H69AR cells + 2 uM doxorubicin) was 11.6% (inactive). Moreover, the inhibition in test [7] is -3.65% (inactive); in test [8], -2.06% (inactive).

On to `COc1ccc(C2CC(=O)c3c(C)nc(N4CCN(c5ccccc5)CC4)nc3C2)cc1` (stereo not given), for which the viability in test [1] is 90%; in test [3], 90% (inactive); in test [4], 98.5% (inactive); in test [5] it was 97.3% (inactive); in test [6] (setting [9]), 78.3%; in test [6] (setting [10]), 97.3%. The Her2 level in test [2] is 88% (inactive). Also, the differential viability (reversal) in test [6] (H69AR cells + 2 uM doxorubicin) is 19% (inactive). The inhibition in test [7] is 0.79% (inactive); in test [8], -5.9% (inactive).

As for `CCS(=O)(=O)N1CCC(C(=O)NC2CCCCCCC2)CC1`, the viability in test [1] is 98%; in test [3], 98% (inactive); in test [4], 108% (inactive); in test [5], 97.5% (inactive); in test [6] (setting [9]), 89.6%; in test [6] (setting [10]), 97.5%. The Her2 level in test [2] is 110% (inactive). Further, the differential viability (reversal) in test [6] (H69AR cells + 2 uM doxorubicin) was 7.86% (inactive). Besides, the inhibition in test [7] is -0.51% (inactive); in test [8] it was -1.5% (inactive).

As to `c1ccc(SCc2nc3ccccc3[nH]2)nc1`, the viability is 99.5% in test [1]; 99.5% (inactive) in test [3]; 103% (inactive) in test [4]; 90.6% (inactive) in test [5]; 97.5% in test [6] (setting [9]); 90.6% in test [6] (setting [10]). In test [2], the Her2 level was 107% (inactive). Besides, in test [6] (H69AR cells + 2 uM doxorubicin), the differential viability (reversal) is -6.88% (inactive). Moreover, the figures for the inhibition in test [7] and in test [8] were -5.87% (inactive) and 22.3% (inactive), respectively.

For `CCOc1ccc(C(=O)N2CCN(C(=O)c3ccco3)CC2)cc1OCC`, the viability in test [1] is 110%; in test [3], 110% (inactive); in test [4] it was 85.8% (inactive); in test [5], 94.3% (inactive); in test [6] (setting [9]), 94%; in test [6] (setting [10]) it was 94.3%. Besides, the Her2 level in test [2] is 85% (inactive). Moreover, in test [6] (H69AR cells + 2 uM doxorubicin), the differential viability (reversal) is 0.255% (inactive). The inhibition in test [7] was -3.47% (inactive); in test [8] it was -0.79% (inactive).

In the case of `Cc1cnc(C(=O)Nc2ccc(N3CCOCC3)cc2)cn1`, the viability was 95% in test [1]; 95% (inactive) in test [3]; 116% (inactive) in test [4]; 100% (inactive) in test [5]; 88.5% in test [6] (setting [9]); 100% in test [6] (setting [10]). Besides, in test [2], the Her2 level was 87% (inactive). Besides, the differential viability (reversal) in test [6] (H69AR cells + 2 uM doxorubicin) is 11.7% (inactive). Besides, the inhibition was -1.32% (inactive) in test [7] and -1.45% (inactive) in test [8].

For the molecule `O=C(CCCn1ncn2c(cc3occc32)c1=O)N1CCc2ccccc2C1`, the viability in test [1] was 126%; in test [3], 126% (inactive); in test [4], 83.8% (inactive); in test [5], 84.7% (inactive); in test [6] (setting [9]), 90.5%; in test [6] (setting [10]) it was 84.7%. In test [2], the Her2 level is 90.5% (inactive). Moreover, the differential viability (reversal) in test [6] (H69AR cells + 2 uM doxorubicin) is -5.79% (inactive). The inhibition in test [7] is -4.21% (inactive); in test [8], -6.73% (inactive).

For orientation: viability means a read-out of living cells in per cent, often relative to untreated cells. Usually inhibition stands for the relative decrease from the control value, in per cent.
